We go through one compound from ChEMBL document CHEMBL1123757, “Selective thromboxane synthetase inhibitors and antihypertensive agents. New derivatives of 4-hydrazino-5H-pyridazino[4,5-b]indole, 4-hydrazinopyridazino[4,5-a]indole, and related compounds” (J Med Chem, 1987).

For assay [1], the species on record is Homo sapiens. Description: In vitro inhibition of platelet aggregation induced by ADP-II (PRP incubated for 60 minutes at 37 degree C) at 5e-6 M. It is filed as functional. A digest of the protocol: (§1)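 Human venous blood anticoagulated with 3.8% sodium citrate (1:9). PRP from centrifugation at 800 rpm for 10 min at room temperature. Count adjusted with PPP to […]. Compound in saline with 10% ethylene glycol is added to PRP and incubated at 37 °C before the agonist. Agonists: ADP 2×10^-5 M, AA 0.6 mM, PGH2 2.8 μM, adrenaline 0.6 μM. Born absorbance aggregometry; n = 5.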

Assay [2] has as its system Rattus norvegicus. Briefly: Antihypertensive activity in spontaneously hypertensive rats (SHR) measured by percentage fall in cardiac rhythm (CR) at 50 mg/kg administered intraperitoneally at 5 h. It is filed as functional, Heart. The following applies: route intraperitoneal. A digest of the protocol:
(§2)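 Conscious SHR (Okamoto strain), 8 weeks old, male and female, 300–350 g, systolic BP ≥190 mmHg, CR 400–650 beats/min. Given ip or po at 2.5 mL/kg in normal saline or saline with 0.2% (carboxymethyl)cellulose and 1.0% Tween 80. Tail AP and CR recorded by mechanical transduction at 1, 3, 5 and 24 h, five animals per dose. Effect expressed as % fall versus control.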

Assay [3] concerns Cavia porcellus. Description: Effect on thromboxane synthetase activity on ex vivo platelet aggregation induced by TXB2 at 100 mg/kg expressed as percent increase. It is filed as functional. A digest of the protocol:
(§3)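 Fasted male or female guinea pigs (250–300 g, five per group) dosed orally in normal saline or saline with 0.2% (carboxymethyl)cellulose/1.0% Tween 80; controls given vehicle. Under ether, cardiac blood collected into 3.8% citrate. PRP adjusted to […] and aggregation induced by ADP (second wave) or AA, read by absorbance aggregometry. PGE2 and TXB2 measured by RIA.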

The species named for assay [4] is Homo sapiens. Description: In vitro inhibition of platelet aggregation induced by PGH-2 (PRP incubated for 60 minutes at 37 degree C) at 10e-5 M. It is filed as functional. The following applies: 1 h. A digest of the protocol: as §1
For assay [5], the species on record is Homo sapiens. Description: In vitro inhibition of platelet aggregation induced by ADP-II (PRP incubated for 5 minutes at 37 degree C) at 10e-5 M. It is filed as functional. A digest of the protocol:
as §1

The species entered for assay [6] is Homo sapiens. Description: In vitro inhibition of platelet aggregation induced by AA (PRP incubated for 60 minutes at 37 degree C) at 5e-6 M;No significance. It is filed as functional. The method in brief: as §1
For assay [7], the species on record is Homo sapiens. Briefly: Inhibition of platelet aggregation induced by AA (PRP incubated for 60 minutes at 37 degree C) at 10e-5 M. It is filed as functional. The note with it: 1 h. The method in brief: as §1
Assay [8] is filed under the species Homo sapiens. Description: In vitro inhibition of platelet aggregation induced by DD (PRP incubated for 5 minutes at 37 degree C) at 10e-5 M. It is filed as functional. The method in brief: as §1
Assay [9] relates to Cavia porcellus. Briefly: Ex vivo inhibition of platelet aggregation induced by AA at 100 mg/kg. It is filed as functional. The method in brief:
as §3

The target in assay [10] is T1, Thromboxane-A synthase (Homo sapiens) (UniProt P24557).
T1 sequence (whole entry): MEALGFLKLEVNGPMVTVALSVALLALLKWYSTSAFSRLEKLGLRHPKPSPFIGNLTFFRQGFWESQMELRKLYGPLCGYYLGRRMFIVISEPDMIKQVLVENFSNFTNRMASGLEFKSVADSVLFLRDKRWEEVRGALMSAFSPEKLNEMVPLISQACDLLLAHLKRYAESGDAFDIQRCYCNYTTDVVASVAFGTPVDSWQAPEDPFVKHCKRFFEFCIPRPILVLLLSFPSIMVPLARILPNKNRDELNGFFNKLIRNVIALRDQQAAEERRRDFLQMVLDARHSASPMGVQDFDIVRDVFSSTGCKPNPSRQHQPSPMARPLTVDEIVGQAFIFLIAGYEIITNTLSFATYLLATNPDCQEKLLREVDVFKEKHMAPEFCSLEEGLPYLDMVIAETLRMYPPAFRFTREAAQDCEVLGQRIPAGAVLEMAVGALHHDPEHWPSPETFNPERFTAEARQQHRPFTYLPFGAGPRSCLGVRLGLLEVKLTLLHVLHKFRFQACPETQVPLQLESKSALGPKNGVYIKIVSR
Briefly: Effect on thromboxane synthetase activity on in vitro platelet aggregation induced by AA at 10e -5 M expressed as percent inhibition of TXB2.

For assay [11], the system named is Rattus norvegicus. Briefly: Antihypertensive activity in spontaneously hypertensive rats (SHR) measured by percentage fall in cardiac rhythm (CR) at 50 mg/kg administered intraperitoneally at 3 h. It is filed as functional, Heart. The following applies: route intraperitoneal. A digest of the protocol: as §2
Assay [12] deals with Rattus norvegicus. Briefly: Antihypertensive activity in spontaneously hypertensive rats (SHR) measured by percentage fall in arterial pressure (AP) at 50 mg/kg administered intraperitoneally at 24 h. It is filed as functional, Artery. The note with it: route intraperitoneal. A digest of the protocol: (§4)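 Unanesthetized Okamoto-strain SHR, male and female, 8 weeks old, 300–350 g, systolic pressure ≥190 mmHg, heart rate 400–650 beats/min; five animals per dose. Given ip at 2.5 mL/kg, dissolved or suspended in normal saline or saline with 0.2% (carboxymethyl)cellulose and 1.0% Tween 80. Tail AP and CR recorded by mechanical transduction at set times; reported as percentage fall from control.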

Assay [13] relates to Rattus norvegicus. Description: Antihypertensive activity in spontaneously hypertensive rats (SHR) measured by percentage fall in cardiac rhythm (CR) at 50 mg/kg administered intraperitoneally at 24 h. It is filed as functional, Heart. The following applies: route intraperitoneal. A digest of the protocol:
as §2

In assay [14] the test system is Cavia porcellus. Briefly: Effect on thromboxane synthetase activity on ex vivo platelet aggregation induced by PGE-2 at 100 mg/kg expressed as percent increase. It is filed as functional. The method in brief: as §3
For assay [15], the system named is Rattus norvegicus. Briefly: Antihypertensive activity in spontaneously hypertensive rats (SHR) measured by percentage fall in arterial pressure (AP) at 50 mg/kg administered intraperitoneally at 3 h. It is filed as functional, Artery. The note with it: route intraperitoneal. The method in brief:
as §4

A short description of assay [16]: Effect on thromboxane synthetase activity on in vitro platelet aggregation induced by AA at 10e -5 M expressed as percent increase in PGE-2. It is filed as functional, Homo sapiens. A digest of the protocol: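 Human citrated PRP adjusted to 200 000 […], compound at 10^-5 M final in saline/10% ethylene glycol, incubated at 37 °C. Aggregation induced with arachidonic acid 0.6 mM and read by Born absorbance aggregometry. PGE2 and TXB2 in the aggregated samples measured by radioimmunoassay. n = 5.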

Assay [17] concerns Cavia porcellus. Description: Ex vivo inhibition of platelet aggregation induced by ADP-II at 100 mg/kg. It is filed as functional. A digest of the protocol: as §3
Assay [18] relates to Rattus norvegicus. Description: Antihypertensive activity in spontaneously hypertensive rats (SHR) measured by percentage fall in arterial pressure (AP) at 50 mg/kg administered intraperitoneally at 5 h. It is filed as functional, Artery. The following applies: route intraperitoneal. A digest of the protocol:
as §4

For assay [19], the species on record is Homo sapiens. Briefly: In vitro inhibition of platelet aggregation induced by ADP-II (PRP incubated for 5 minutes at 37 degree C) at 10e-6 M. It is filed as functional. A digest of the protocol: as §1
The species named for assay [20] is Homo sapiens. Description: In vitro inhibition of platelet aggregation induced by ADP-II (PRP incubated for 60 minutes at 37 degree C) at 10e-5 M. It is filed as functional. The following applies: 1 h. The method in brief:
as §1

For the compound `Oc1[nH]ncc2c3cc(OCc4ccccc4)ccc3nc1-2`, the Inhibition (in general, the drop in the measured response relative to a control, in per cent) in the assay filed under Homo sapiens [1] was 80%. The “Decrease in CR” value in the assay on Rattus norvegicus [2] is 15%; with Rattus norvegicus [11], 10%; in the assay with Rattus norvegicus [13], 9%. The inhibition in vivo (commonly the share of the control response that was lost under treatment) at 100 mg/kg in the assay on Cavia porcellus [3] was 50%; with Cavia porcellus [9] it was 100%; with Cavia porcellus [17], 100%. Moreover, the inhibition – broadly, the drop in the measured response relative to a control, in per cent – at 10 µM came out at 100% in the assay listed under Homo sapiens [4]; 60% in the assay filed under Homo sapiens [5]; 100% in the assay filed under Homo sapiens [7]; 100% in the assay filed under Homo sapiens [8]; 100% in the assay filed under Homo sapiens [20]. The inhibition entry in the assay listed under Homo sapiens [6] is “No significant values”. The Inhibition % in [10] was 50%. Besides, the “Decrease in AP” value was found to be 7% with Rattus norvegicus [12], 12% in the assay with Rattus norvegicus [15] and 13% in the assay with Rattus norvegicus [18]. Also, the Increase in the assay on Cavia porcellus [14] is 30%; in assay [16] it was 270%. This compound also displayed an inhibition at 1 µM in the assay filed under Homo sapiens [19] of 40%.
